Source: PMC12690603 (Chemical Science, 2025)
Non-standard residues stand in square brackets, D forms with d. No end group written: not given here. βAla = NCCC(=O)O

Tests used:
Format in all cases: biochemical
human SETD7 [1] = biological target: T1, human SETD7 (Homo sapiens, UniProt Q8WTS6); assay: SETD7-catalysed methylation of H3 peptides, conversion by MALDI-TOF MS; settings: SAM 30 µM; for methylation by SETD7 (conversion to methylated product): 13-mer peptide 10 µM, MALDI-TOF MS; for methylation by SETD7 in time-course: within 30 min
T1 sequence (Q8WTS6 1-366): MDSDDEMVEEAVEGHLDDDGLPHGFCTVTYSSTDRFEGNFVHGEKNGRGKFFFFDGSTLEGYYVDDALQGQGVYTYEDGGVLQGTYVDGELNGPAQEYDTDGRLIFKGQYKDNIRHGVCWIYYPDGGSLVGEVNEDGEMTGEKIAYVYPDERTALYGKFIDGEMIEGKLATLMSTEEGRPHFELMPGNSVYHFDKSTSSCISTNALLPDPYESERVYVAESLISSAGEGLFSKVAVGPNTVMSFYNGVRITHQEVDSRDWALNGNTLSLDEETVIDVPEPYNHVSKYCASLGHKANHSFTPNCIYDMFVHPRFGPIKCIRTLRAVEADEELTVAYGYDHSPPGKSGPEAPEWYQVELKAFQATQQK
Procedure, shortened: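 Recombinant human SETD7 (100 nM, 500 nM or 1 µM) was incubated with stapled or linear H3 peptide (10 µM) and SAM (30 µM) in 50 mM HEPES, 0.1 mM EDTA, 1 mM DTT, pH 8, at 37 °C with shaking at 750 rpm. Reactions were quenched with 10% (v/v) TFA at set times. Methylation (+14 Da) was measured by MALDI-TOF MS. % conversion came from peak areas. n = 2, standard deviations.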

human SETD7 [2] = biological target: T1, human SETD7; assay: Steady-state kinetics of SETD7-catalysed methylation; settings: for K m / k cat: peptide 1–150 µM, SETD7 50–300 nM, 10 or 20 min, MALDI-TOF MS, mean ± SD, SD; for K m / k cat / k cat/Km: SAM 30 µM, 37 °C, n = 3; for fold increase of kcat/Km compared to linear H3K4 (1): steady-state kinetics, relative to peptide 1; for k cat/Km: steady-state
Procedure, shortened: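 Recombinant human SETD7 (50–300 nM) added to start reactions containing H3 peptide (1–150 µM series) and SAM (30 µM). Incubated at 37 °C for 10 or 20 min with shaking, then quenched. MALDI-TOF MS was the read-out, with % methylation from integrated […] peak areas. Three independent experiments, SD. kcat/Km values were compared with the linear H3K4 reference peptide.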

human SETD1A = assay: SETD1A-catalysed methylation of 21-mer H3 peptides; settings: 21-mer peptide 2 µM, SETD1A 1 µM, SAM 100 µM, pH 8.6, 37 °C, 3 h, n = 2
[3] = SETD7 100 nM, peptide 10 µM, 37 °C, n = 2
[4] = SETD7 500 nM, 50 mM HEPES, 0.1 mM EDTA, 1 mM DTT, pH 8.0, 37 °C, 1 h, n = 2

Substance | methylation by SETD7 (conversion to methylated product) (human SETD7 [1]; SETD7 100 nM, 37 °C, 1 h) [%] | K m (human SETD7 [2]) [µM] | k cat (human SETD7 [2]) [s⁻¹] | fold increase of kcat/Km compared to linear H3K4 (1) (human SETD7 [2]) [fold] | k cat/Km (human SETD7 [2]) [M⁻¹ s⁻¹] | methylation by SETD7 (conversion to methylated product) (human SETD7 [1]; SETD7 1 µM, 37 °C, 3 h) [%] | further results
FRTKQEARKSTGG (also: sidechain bridge or staple (positions not given here)) [Peptide 9] | ~62 | 34.6 ± 9.78 | 0.0493 ± 0.00517 | 6 | 1430 |  | 
D-ARTKQEARKSTGG (sidechain bridge or staple) [Peptide 6] | ~89 | 10.4 ± 1.88 | 0.23 ± 0.014 | 97 | 22200 |  | methylation by SETD7 in time-course (human SETD7 [1]; [3]): ~90%
[βAla]RTKQEARKSTGG (also: sidechain bridge or staple (positions not given here)) [Peptide 11] | ~48 | 17.7 ± 3.15 | 0.0495 ± 0.00317 | 12 | 2830 |  | 
AzaRTKQPraARKSTGG (sidechain bridge or staple) [Peptide 3] |  | 36.2 ± 7.54 | 0.0598 ± 0.0065 | 7 | 1650 | ~95 | 
GRTKQEARKSTGG (also: sidechain bridge or staple (positions not given here)) [Peptide 7] | ~96 | 1.84 ± 0.27 | 0.046 ± 0.00283 | 110 | 25000 |  | methylation by SETD7 in time-course (human SETD7 [1]; [3]): ~90%
21-mer H3K4: longer linear H3K4 substrate peptide, residues 1–21 [reference compound] |  |  |  |  |  |  | dimethylated product by SETD1A (human SETD1A): ~9%; methylation by SETD7 (human SETD7 [1]; 21-mer peptide (residues 1–21) 10 µM, SETD7 500 nM, 37 °C, 3 h, n = 2): ~88%
ARTKQTARKSTGG [Peptide 1, reference compound] |  | 61.6 ± 12.6 | 0.014 ± 0.0013 |  | 233 |  | methylation/turnover in time-course at low enzyme concentration (in words) (human SETD7 [1]; SETD7 100 nM, peptide 10 µM, 37 °C, time-course): lack of H3K4 (1) methylation; methylation by SETD7 (conversion to methylated product) (human SETD7 [1]; [4]): ~56%
CRTKQCARKSTGG (also: sidechain bridge or staple (positions not given here)) [Peptide 2] |  |  |  |  |  | ~86 | 
GRTKQEARKSTGG [Peptide 16] |  |  |  |  |  | ~40 | 
RTKQEARKSTGG (also: sidechain bridge or staple (positions not given here)) [Peptide 12] |  |  |  |  |  | ~75 | 
GGRTKQEARKSTGG (also: sidechain bridge or staple (positions not given here)) [Peptide 13] |  |  |  |  |  | ~91 | 
VRTKQEARKSTGG (also: sidechain bridge or staple (positions not given here)) [Peptide 8] | ~64 | 34.1 ± 7.76 | 0.0423 ± 0.00433 | 5 | 1230 |  | 
GRTKQTERKSTGG (also: sidechain bridge or staple (positions not given here)) [Peptide 15] |  |  |  |  |  | ~11 | 
ARTKQDARKSTGG (also: sidechain bridge or staple (positions not given here)) [Peptide 5] | ~10 | 12.5 ± 2.77 | 0.031 ± 0.00233 | 10 | 2500 |  | methylation by SETD7 (conversion to methylated product) (human SETD7 [1]; [4]): fully converted to methylated product
GRTKETARKSTGG (also: sidechain bridge or staple (positions not given here)) [Peptide 14] |  |  |  |  |  | < 5 | 
ARTKQEARKSTGG (also: sidechain bridge or staple (positions not given here)) [Peptide 4] |  |  |  |  |  |  | methylation by SETD7 (conversion to methylated product) (human SETD7 [1]; [4]): ~63%
